{"source": "ChEMBL document CHEMBL4251733", "about": "“Manumycin A Is a Potent Inhibitor of Mammalian Thioredoxin Reductase-1 (TrxR-1)” (ACS Med Chem Lett, 2018)", "key": {"[1]": {"assay": "Drug metabolism assessed as selenocysteine reactivity at 20 uM incubated for 1 hr measured every 5 mins for 1 hr by sel-green probe based fluorescence assay", "assay_type": "physicochemical", "outline": "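Reduced L-selenocysteine (20 μM) reacted with Sel-green probe (20 μM) with test compound at 20 μM; DMSO-only control.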"}, "[2]": {"molecular_target": "T1, Thioredoxin reductase 1, cytoplasmic (Rattus norvegicus) (UniProt O89049)", "T1 sequence (whole entry)": "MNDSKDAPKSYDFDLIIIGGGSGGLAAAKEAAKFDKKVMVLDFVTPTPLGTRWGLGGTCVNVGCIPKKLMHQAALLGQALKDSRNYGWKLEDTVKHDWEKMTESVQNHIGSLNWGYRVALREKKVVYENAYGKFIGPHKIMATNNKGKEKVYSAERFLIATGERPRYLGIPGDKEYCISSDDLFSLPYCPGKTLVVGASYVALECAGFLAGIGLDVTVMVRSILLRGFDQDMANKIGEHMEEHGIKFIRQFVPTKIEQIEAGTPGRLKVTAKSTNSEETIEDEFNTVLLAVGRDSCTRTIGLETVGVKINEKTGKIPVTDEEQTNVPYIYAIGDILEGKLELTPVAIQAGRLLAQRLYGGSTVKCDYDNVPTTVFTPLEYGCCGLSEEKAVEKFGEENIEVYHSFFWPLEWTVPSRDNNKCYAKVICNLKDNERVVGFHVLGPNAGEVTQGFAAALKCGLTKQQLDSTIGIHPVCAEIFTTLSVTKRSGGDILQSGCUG", "assay": "Irreversible inhibition of NADPH-reduced recombinant rat TrxR1 expressed in Escherichia coli harboring gor mutant assessed as suppression of DTNB reduction at 2 uM pretreated for 1 hr followed by NADPH addition for 30 mins and subsequent DTNB addition measured every 5 mins for 1 hr"}, "[3]": {"molecular_target": "T2, Thioredoxin reductase 1, cytoplasmic (Rattus norvegicus, UniProt O89049)", "assay": "Inhibition of NADPH-reduced recombinant rat TrxR1 expressed in Escherichia coli harboring gor mutant assessed as suppression of DTNB reduction pretreated for 1 hr followed by DTNB addition measured every 5 mins for 1 hr", "outline": "(§1)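 Rat recombinant TrxR-1 (5.6 nM), prereduced, with DTNB (2 mM) and compound 0–5000 nM. Compound was either preincubated 1 h with enzyme before substrate or added at the same time as DTNB. Read-out was initial rates of DTNB reduction relative to no-compound control, giving IC50 (± error).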"}, "[4]": {"molecular_target": "T2, Thioredoxin reductase 1, cytoplasmic", "assay": "(§2) Inhibition of NADPH-reduced recombinant rat TrxR1 expressed in Escherichia coli harboring gor mutant assessed as suppression of insulin reduction using Trx as substrate pretreated for 30 mins followed by Trx addition for 30 mins and subsequent eosin-labelled bovine insulin addition measured every 5 mins for 1 hr by fluorescence assay"}, "[5]": {"molecular_target": "T1, Thioredoxin reductase 1, cytoplasmic (Rattus norvegicus)", "assay": "as §2"}, "[6]": {"molecular_target": "T1, Thioredoxin reductase 1, cytoplasmic (Rattus norvegicus)", "assay": "Inhibition of NADPH-reduced recombinant rat TrxR1 expressed in Escherichia coli harboring gor mutant assessed as suppression of DTNB reduction at 5 uM pretreated for 1 hr followed by DTNB addition measured every 5 mins for 1 hr", "outline": "as §1"}, "[7]": {"molecular_target": "T1, Thioredoxin reductase 1, cytoplasmic (Rattus norvegicus)", "assay": "Induction of recombinant rat TrxR1 NADPH oxidase activity expressed in Escherichia coli harboring gor mutant assessed as superoxide generation by measuring cytochrome C reduction at 62.5 uM measured in presence of SOD", "outline": "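TrxR-1 (100 nM) incubated with compound (62.5 μM), with and without SOD (6 units/well); reduction of cytochrome C (100 μM) followed over time; DMSO-only control.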"}, "[8]": {"molecular_target": "T1, Thioredoxin reductase 1, cytoplasmic (Rattus norvegicus)", "assay": "Inhibition of oxidized recombinant rat TrxR1 expressed in Escherichia coli harboring gor mutant assessed as suppression of DTNB reduction at 2 uM pretreated for 30 mins followed by NADPH addition for 30 mins and subsequent DTNB addition measured every 5 mins for 1 hr"}, "[9]": {"molecular_target": "T2, Thioredoxin reductase 1, cytoplasmic", "assay": "Inhibition of NADPH-reduced recombinant rat TrxR1 expressed in Escherichia coli harboring gor mutant assessed as suppression of DTNB reduction incubated for 1 hr in presence of DTNB measured every 5 mins for 1 hr", "outline": "as §1"}, "[10]": {"molecular_target": "T1, Thioredoxin reductase 1, cytoplasmic (Rattus norvegicus)", "assay": "Inhibition of NADPH-reduced recombinant rat TrxR1 expressed in Escherichia coli harboring gor mutant assessed as suppression of DTNB reduction at 5 uM incubated for 1 hr in presence of DTNB measured every 5 mins for 1 hr", "outline": "as §1"}, "[11]": {"molecular_target": "T1, Thioredoxin reductase 1, cytoplasmic (Rattus norvegicus)", "assay": "Time-dependent inhibition of NADPH-reduced recombinant rat TrxR1 expressed in Escherichia coli harboring gor mutant assessed as suppression of DTNB reduction at 1 uM measured every 5 mins for 1 hr"}}, "note": "The source made the active and inactive calls. No cut-off for these calls is given here."}
{"compound": "CCCCC(C)/C=C(C)/C=C(\\C)C(=O)Nc1cc(/C=C/C=C/C=C/C(=O)NC2=C(O)CCC2=O)c(O)cc1O", "note": "(configuration not stated)", "values": [{"measurement": "Drug metabolism", "setting": "[1]", "result": "Metabolite_Notdetected"}]}
{"compound": "CCCC[C@@H](C)/C=C(C)/C=C(\\C)C(=O)NC1=C[C@@](O)(/C=C/C=C/C=C/C(=O)NC2=C(O)CCC2=O)[C@@H]2O[C@@H]2C1=O", "note": "[MANUMYCIN A]", "values": [{"measurement": "inhibition", "setting": "[2]", "result": "Active"}, {"measurement": "Drug metabolism", "setting": "[1]", "result": "Metabolite_Detected"}, {"measurement": "IC50", "setting": "[3]", "result": 272, "unit": "nM"}, {"measurement": "IC50", "setting": "[4]", "result": 572, "unit": "nM"}, {"measurement": "inhibition", "setting": "[5]", "result": "Dose-dependent effect"}, {"measurement": "inhibition", "setting": "[6]", "result": "Active"}, {"measurement": "Activity", "setting": "[7]", "result": "inactive"}, {"measurement": "inhibition", "setting": "[8]", "result": "inactive"}, {"measurement": "IC50", "setting": "[9]", "result": 1590, "unit": "nM"}, {"measurement": "inhibition", "setting": "[10]", "result": "Active"}, {"measurement": "TDI", "setting": "[11]", "result": "Active"}]}
